≈ marks a conversion by molar mass, not a printed value.
What was measured:
Format in all cases: functional
Staphylococcus aureus [1] = assay: Antibacterial activity against MLS-resistant Staphylococcus aureus PU 32 expressing inducible ermA gene assessed as reduction in microbial growth by CLSI based two-fold broth dilution method
Streptococcus pneumoniae [2] = assay: Antibacterial activity against erythromycin-susceptible Streptococcus pneumoniae ATCC49619 assessed as reduction in microbial growth by CLSI based two-fold broth dilution method
Streptococcus pneumoniae [3] = assay: Bactericidal activity against erythromycin-susceptible Streptococcus pneumoniae ATCC49619 pretreated followed by subculture in absence of compound measured after 24 hrs
In short: (§1)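 Isolates were identified by 16S rDNA sequencing. MIC was determined by CLSI-recommended two-fold broth dilution. For MBC, samples from 1–8 fold MIC were transferred to culture medium and subcultured for 24 h without antibiotic.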

Haemophilus influenzae [4] = assay: Antibacterial activity against azithromycin-susceptible Haemophilus influenzae ATCC 49247 assessed as reduction in microbial growth by CLSI based two-fold broth dilution method
Streptococcus pneumoniae [5] = assay: Selectivity ratio of MBC to MIC for erythromycin-susceptible Streptococcus pneumoniae ATCC49619; in short: as §1
Streptococcus pneumoniae [6] = assay: Antibacterial activity against Streptococcus pneumoniae 07P390 expressing constitutive ermB gene assessed as reduction in microbial growth by CLSI based two-fold broth dilution method
Streptococcus pneumoniae [7] = assay: Antibacterial activity against penicillin-susceptible Streptococcus pneumoniae PU 09 expressing mef gene assessed as reduction in microbial growth by CLSI based two-fold broth dilution method
Streptococcus pneumoniae [8] = assay: Bactericidal activity against penicillin-susceptible Streptococcus pneumoniae PU 09 expressing mef gene pretreated followed by subculture in absence of compound measured after 24 hrs; in short: as §1
Streptococcus pneumoniae [9] = assay: Selectivity ratio of MBC to MIC for penicillin-susceptible Streptococcus pneumoniae PU 09 expressing mef gene; in short: as §1
Streptococcus pneumoniae [10] = assay: Bactericidal activity against Streptococcus pneumoniae 07P390 expressing constitutive ermB gene pretreated followed by subculture in absence of compound measured after 24 hrs; in short: as §1
Streptococcus pneumoniae [11] = assay: Selectivity ratio of MBC to MIC for Streptococcus pneumoniae 07P390 expressing constitutive ermB gene; in short: as §1
Haemophilus influenzae [12] = assay: Bactericidal activity against azithromycin-susceptible Haemophilus influenzae ATCC 49247 pretreated followed by subculture in absence of compound measured after 24 hrs; in short: as §1
Haemophilus influenzae [13] = assay: Selectivity ratio of MBC to MIC for azithromycin-susceptible Haemophilus influenzae ATCC 49247; in short: as §1
Streptococcus pyogenes [14] = assay: Antibacterial activity against MLS-resistant Streptococcus pyogenes 01-968 expressing inducible ermB gene assessed as reduction in microbial growth by CLSI based two-fold broth dilution method
Streptococcus pyogenes [15] = assay: Bactericidal activity against MLS-resistant Streptococcus pyogenes 01-968 expressing inducible ermB gene pretreated followed by subculture in absence of compound measured after 24 hrs
In short: (§2)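 MBC assay. Following MIC determination by CLSI standard two-fold broth dilution, samples at 1–8 fold MIC were transferred to fresh culture medium. They were subcultured for 24 h without antibiotic. Isolates were identified by 16S rDNA sequencing. S. aureus ATCC 29213 was used as a control strain.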

Streptococcus pyogenes [16] = assay: Selectivity ratio of MBC to MIC for MLS-resistant Streptococcus pyogenes 01-968 expressing inducible ermB gene
In short: (§3)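 MBC/MIC ratio. MIC was measured by CLSI standard two-fold broth dilution. MBC was measured by transferring samples at 1–8 fold MIC to culture medium and subculturing for 24 h without antibiotic. Isolates were identified by 16S rDNA sequencing.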

Staphylococcus aureus [17] = assay: Bactericidal activity against MLS/methicillin-resistant Staphylococcus aureus PU 32 expressing inducible ermA gene pretreated followed by subculture in absence of compound measured after 24 hrs; in short: as §2
Staphylococcus aureus [18] = assay: Selectivity ratio of MBC to MIC for MLS/methicillin-resistant Staphylococcus aureus PU 32 expressing inducible ermA gene; in short: as §3
Staphylococcus aureus [19] = assay: Antibacterial activity against MLS-resistant Staphylococcus aureus PU 20 expressing constitutive ermC gene assessed as reduction in microbial growth by CLSI based two-fold broth dilution method
Staphylococcus aureus [20] = assay: Bactericidal activity against MLS-resistant Staphylococcus aureus PU 20 expressing constitutive ermC gene pretreated followed by subculture in absence of compound measured after 24 hrs; in short: as §2
Staphylococcus aureus [21] = assay: Selectivity ratio of MBC to MIC for MLS-resistant Staphylococcus aureus PU 20 expressing constitutive ermC gene; in short: as §3

Row | SMILES | MIC (Staphylococcus aureus [1]) | MIC (Streptococcus pneumoniae [2]) | MBC (Streptococcus pneumoniae [3]) | MIC (Haemophilus influenzae [4]) | Selectivity ratio (Streptococcus pneumoniae [5]) | MIC (Streptococcus pneumoniae [6]) | MIC (Streptococcus pneumoniae [7]) | MBC (Streptococcus pneumoniae [8]) | Selectivity ratio (Streptococcus pneumoniae [9]) | MBC (Streptococcus pneumoniae [10]) | Selectivity ratio (Streptococcus pneumoniae [11]) | MBC (Haemophilus influenzae [12]) | Selectivity ratio (Haemophilus influenzae [13]) | MIC (Streptococcus pyogenes [14]) | MBC (Streptococcus pyogenes [15]) | Selectivity ratio (Streptococcus pyogenes [16]) | MBC (Staphylococcus aureus [17]) | Selectivity ratio (Staphylococcus aureus [18]) | MIC (Staphylococcus aureus [19]) | MBC (Staphylococcus aureus [20]) | also measured
1 | CC[C@H]1OC(=O)[C@@](C)(F)C(=O)[C@H](C)[C@@H](O[C@@H]2O[C@H](C)C[C@H](N(C)C)[C@H]2O)[C@](C)(OC)C[C@@H](C)/C(=N\OC/C=C/c2cnc3ccccc3c2N)[C@H](C)[C@H]2OC(=O)O[C@@]21C | 1 µg/mL | 0.125 µg/mL | 0.25 µg/mL (≈ 0.302 µM) | 16 µg/mL | 2 | 32 µg/mL | 2 µg/mL | 2 µg/mL (≈ 2.41 µM) | 1 | 32 µg/mL (≈ 38.6 µM) | 1 | 32 µg/mL (≈ 38.6 µM) | 2 | 0.016 µg/mL | > 0.125 µg/mL | >8 | 8 µg/mL (≈ 9.65 µM) | 8 | 64 µg/mL | 128 µg/mL (≈ 154 µM) | Selectivity ratio (Staphylococcus aureus [21]): 2
2 | CC[C@H]1OC(=O)[C@@](C)(F)C(=O)[C@H](C)[C@@H](O[C@@H]2O[C@H](C)C[C@H](N(C)C)[C@H]2O)[C@](C)(OC)C[C@@H](C)/C(=N\OCCCc2ccc3c(c2)c(=O)c(C(=O)O)cn3C2CC2)[C@H](C)[C@H]2OC(=O)O[C@@]21C | 4 µg/mL | 0.125 µg/mL | 0.25 µg/mL (≈ 0.273 µM) | 16 µg/mL | 2 | 8 µg/mL | 2 µg/mL | 2 µg/mL (≈ 2.18 µM) | 1 | 16 µg/mL (≈ 17.5 µM) | 2 | 32 µg/mL (≈ 34.9 µM) | 2 | 0.125 µg/mL | > 1 µg/mL | >8 | 8 µg/mL (≈ 8.73 µM) | 2 | 64 µg/mL | 128 µg/mL (≈ 140 µM) | Selectivity ratio (Staphylococcus aureus [21]): 2
3 | CC[C@H]1OC(=O)[C@@](C)(F)C(=O)[C@H](C)[C@@H](O[C@@H]2O[C@H](C)C[C@H](N(C)C)[C@H]2O)[C@](C)(OC/C=C/c2ccc3c(c2)c(=O)c(C(=O)O)cn3C2CC2)C[C@@H](C)/C(=N\OC)[C@H](C)[C@H]2OC(=O)O[C@@]21C | 0.25 µg/mL | 0.125 µg/mL | 0.25 µg/mL (≈ 0.274 µM) | 2 µg/mL | 2 | 1 µg/mL | 2 µg/mL | 2 µg/mL (≈ 2.19 µM) | 1 | 8 µg/mL (≈ 8.75 µM) | 8 | 4 µg/mL (≈ 4.38 µM) | 2 | 0.031 µg/mL | 0.25 µg/mL (≈ 0.274 µM) | 8 | 2 µg/mL (≈ 2.19 µM) | 8 | 64 µg/mL | 128 µg/mL (≈ 140 µM) | Selectivity ratio (Staphylococcus aureus [21]): 2

Reference: ChEMBL document CHEMBL4346654 (Eur J Med Chem, 2019)
